Assay results as given in ChEMBL document CHEMBL4184148 (Bioorg Med Chem Lett, 2017).

How the values were obtained:
Aurora kinase A = target: T1, Aurora kinase A (Homo sapiens, UniProt O14965); assay: Inhibition of recombinant full length His-tagged human Aurora A expressed in baculovirus expression system by Z'LYTE assay
T1 sequence (O14965 whole entry): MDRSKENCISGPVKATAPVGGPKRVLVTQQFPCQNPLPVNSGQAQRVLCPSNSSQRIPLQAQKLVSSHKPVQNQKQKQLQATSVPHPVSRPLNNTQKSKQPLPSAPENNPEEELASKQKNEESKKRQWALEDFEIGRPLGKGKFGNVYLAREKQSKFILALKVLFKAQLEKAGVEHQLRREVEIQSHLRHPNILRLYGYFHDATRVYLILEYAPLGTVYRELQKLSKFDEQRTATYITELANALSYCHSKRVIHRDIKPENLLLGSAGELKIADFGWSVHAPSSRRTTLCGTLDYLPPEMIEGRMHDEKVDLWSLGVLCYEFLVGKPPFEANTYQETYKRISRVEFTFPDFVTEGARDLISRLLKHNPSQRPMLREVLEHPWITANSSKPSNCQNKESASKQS
Outline: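 Z'LYTE biochemical kinase assay with ATP at the Km for each kinase. IC50 determined from the assay and reported ± standard error.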

[1] = system: Epidermal growth factor receptor (Homo sapiens), P00533 [L858R]; assay: Binding affinity to human partial length EGFR L858R mutant (R669 to V1011 residues) expressed in Escherichia coli BL21 at 1 uM by Kinomescan method relative to control
[2] = target: Fibroblast growth factor receptor 3 (Homo sapiens) (UniProt P22607); assay: Binding affinity to wild-type human partial length FGFR3 (R442 to S771 residues) expressed in Escherichia coli BL21 at 1 uM by Kinomescan method relative to control
[3] = target: Rhodopsin kinase GRK7 (Homo sapiens) (UniProt Q8WTQ7); assay: Binding affinity to wild-type human full length GRK7 (M1 to L553 residues) expressed in HEK293 cells at 1 uM by Kinomescan method relative to control; type: cell-based
Rhodopsin kinase GRK7 (Homo sapiens), sequence (Q8WTQ7 whole entry, the tested form may be a part): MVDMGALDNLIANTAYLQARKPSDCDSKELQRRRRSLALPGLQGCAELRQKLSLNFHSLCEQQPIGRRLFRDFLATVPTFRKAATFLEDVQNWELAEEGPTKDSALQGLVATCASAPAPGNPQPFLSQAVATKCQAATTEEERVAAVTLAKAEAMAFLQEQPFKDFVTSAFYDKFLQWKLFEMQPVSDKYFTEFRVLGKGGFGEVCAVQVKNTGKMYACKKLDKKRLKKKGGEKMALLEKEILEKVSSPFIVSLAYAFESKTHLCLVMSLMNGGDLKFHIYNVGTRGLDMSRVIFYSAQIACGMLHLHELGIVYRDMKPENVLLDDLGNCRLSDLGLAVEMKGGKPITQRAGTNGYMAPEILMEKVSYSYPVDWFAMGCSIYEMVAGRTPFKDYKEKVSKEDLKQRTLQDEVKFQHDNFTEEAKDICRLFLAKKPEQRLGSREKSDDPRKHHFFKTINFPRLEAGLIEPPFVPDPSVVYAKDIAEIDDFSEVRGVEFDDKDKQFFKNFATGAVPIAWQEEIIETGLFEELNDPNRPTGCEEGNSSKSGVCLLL
Outline: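 Run as one kinome-wide competition binding panel with each compound at a single fixed concentration. Results were plotted as a kinome-wide selectivity map.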

[4] = target: Tyrosine-protein kinase JAK3 (Homo sapiens) (UniProt P52333); assay: Binding affinity to wild-type human partial length JAK3 JH1 catalytic domain (I781 to S1124 residues) expressed in HEK293 cells at 1 uM by Kinomescan method relative to control; type: cell-based
[5] = system: Mast/stem cell growth factor receptor Kit (Homo sapiens), P10721 [L576P]; assay: Binding affinity to human partial length KIT L576P mutant (Y545 to D952 residues) expressed in Escherichia coli BL21 at 1 uM by Kinomescan method relative to control
[6] = target: Tyrosine-protein kinase Lck (Homo sapiens) (UniProt P06239); assay: Binding affinity to wild-type human partial length LCK (R207 to P509 residues) expressed in Escherichia coli BL21 at 1 uM by Kinomescan method relative to control
Tyrosine-protein kinase Lck (Homo sapiens), sequence (P06239 2-509 limits assumed): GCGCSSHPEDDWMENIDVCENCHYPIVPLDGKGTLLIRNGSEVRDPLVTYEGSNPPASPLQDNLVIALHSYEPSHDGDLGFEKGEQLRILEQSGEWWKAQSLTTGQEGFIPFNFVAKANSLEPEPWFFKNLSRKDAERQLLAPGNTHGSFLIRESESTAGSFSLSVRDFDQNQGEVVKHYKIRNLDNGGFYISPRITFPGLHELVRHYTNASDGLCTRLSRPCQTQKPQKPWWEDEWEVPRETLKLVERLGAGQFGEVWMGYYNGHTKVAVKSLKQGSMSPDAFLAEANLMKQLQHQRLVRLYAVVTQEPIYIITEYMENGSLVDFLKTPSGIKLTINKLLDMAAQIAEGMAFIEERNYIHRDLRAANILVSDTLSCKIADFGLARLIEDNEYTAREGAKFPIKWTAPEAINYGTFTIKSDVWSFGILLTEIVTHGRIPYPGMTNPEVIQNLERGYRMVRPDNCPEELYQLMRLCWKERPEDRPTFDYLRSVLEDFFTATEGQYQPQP

[7] = target: Serine/threonine-protein kinase MARK2 (Homo sapiens) (UniProt Q7KZI7); assay: Binding affinity to wild-type human partial length MARK2 (M1 to R450 residues) expressed in Escherichia coli BL21 at 1 uM by Kinomescan method relative to control
[8] = target: MAP/microtubule affinity-regulating kinase 4 (Homo sapiens) (UniProt Q96L34); assay: Binding affinity to wild-type human partial length MARK4 (K29 to G340 residues) expressed in Escherichia coli BL21 at 1 uM by Kinomescan method relative to control
[9] = target: Tyrosine-protein kinase Mer (Homo sapiens) (UniProt Q12866); assay: Binding affinity to wild-type human partial length MERTK (R557 to L884 residues) expressed in Escherichia coli BL21 at 1 uM by Kinomescan method relative to control
[10] = target: Serine/threonine-protein kinase mTOR (Homo sapiens) (UniProt P42345); assay: Binding affinity to wild-type human partial length MTOR (L1382 to W2549 residues) expressed in HEK293 cells at 1 uM by Kinomescan method relative to control; type: cell-based
[11] = target: Serine/threonine-protein kinase PAK 2 (Homo sapiens) (UniProt Q13177); assay: Binding affinity to wild-type human partial length PAK2 (P151 to R525 residues) expressed in Escherichia coli BL21 at 1 uM by Kinomescan method relative to control
Serine/threonine-protein kinase PAK 2 (Homo sapiens), sequence (Q13177 whole entry, the tested form may be a part): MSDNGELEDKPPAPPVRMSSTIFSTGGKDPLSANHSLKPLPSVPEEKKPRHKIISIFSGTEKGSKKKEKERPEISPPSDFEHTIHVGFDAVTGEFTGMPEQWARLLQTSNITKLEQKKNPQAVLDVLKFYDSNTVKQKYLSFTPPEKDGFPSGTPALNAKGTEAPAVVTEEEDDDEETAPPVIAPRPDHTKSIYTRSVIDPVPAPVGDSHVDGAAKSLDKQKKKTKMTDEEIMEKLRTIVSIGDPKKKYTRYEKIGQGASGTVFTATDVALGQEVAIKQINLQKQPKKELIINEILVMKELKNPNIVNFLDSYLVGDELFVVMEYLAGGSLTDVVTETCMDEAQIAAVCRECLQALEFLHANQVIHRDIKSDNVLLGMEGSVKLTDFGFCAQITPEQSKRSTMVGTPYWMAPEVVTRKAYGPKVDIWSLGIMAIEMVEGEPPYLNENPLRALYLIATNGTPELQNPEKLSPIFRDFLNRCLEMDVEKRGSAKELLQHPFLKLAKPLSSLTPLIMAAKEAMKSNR

[12] = target: Cyclin-dependent kinase 18 (Homo sapiens) (UniProt Q07002); assay: Binding affinity to wild-type human full length PCTK3 (M3 to F474 residues) expressed in Escherichia coli BL21 at 1 uM by Kinomescan method relative to control
Cyclin-dependent kinase 18 (Homo sapiens), sequence (Q07002 whole entry, the tested form may be a part): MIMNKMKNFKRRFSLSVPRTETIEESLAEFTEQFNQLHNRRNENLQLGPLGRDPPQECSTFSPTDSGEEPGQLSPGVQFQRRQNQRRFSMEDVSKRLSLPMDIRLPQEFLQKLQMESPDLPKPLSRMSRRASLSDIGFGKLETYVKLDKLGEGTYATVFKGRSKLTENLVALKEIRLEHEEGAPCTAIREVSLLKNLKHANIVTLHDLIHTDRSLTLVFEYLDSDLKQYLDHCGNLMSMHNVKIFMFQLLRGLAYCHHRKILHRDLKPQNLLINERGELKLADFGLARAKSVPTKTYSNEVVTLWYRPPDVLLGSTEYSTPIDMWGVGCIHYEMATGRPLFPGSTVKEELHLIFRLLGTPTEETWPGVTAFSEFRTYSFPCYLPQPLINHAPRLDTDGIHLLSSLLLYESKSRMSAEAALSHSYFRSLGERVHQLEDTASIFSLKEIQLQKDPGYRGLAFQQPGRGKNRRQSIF
Outline: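 Kinome-wide competition binding panel run by an outside provider, with each compound tested at a single concentration. Activity is read against the kinase panel.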

[13] = target: Phosphatidylinositol 4-phosphate 3-kinase C2 domain-containing subunit beta (Homo sapiens) (UniProt O00750); assay: Binding affinity to wild-type human partial length PIK3C2B (M1 to L1634 residues) expressed in HEK293 cells at 1 uM by Kinomescan method relative to control; type: cell-based
Phosphatidylinositol 4-phosphate 3-kinase C2 domain-containing subunit beta (Homo sapiens), sequence (O00750 whole entry, the tested form may be a part): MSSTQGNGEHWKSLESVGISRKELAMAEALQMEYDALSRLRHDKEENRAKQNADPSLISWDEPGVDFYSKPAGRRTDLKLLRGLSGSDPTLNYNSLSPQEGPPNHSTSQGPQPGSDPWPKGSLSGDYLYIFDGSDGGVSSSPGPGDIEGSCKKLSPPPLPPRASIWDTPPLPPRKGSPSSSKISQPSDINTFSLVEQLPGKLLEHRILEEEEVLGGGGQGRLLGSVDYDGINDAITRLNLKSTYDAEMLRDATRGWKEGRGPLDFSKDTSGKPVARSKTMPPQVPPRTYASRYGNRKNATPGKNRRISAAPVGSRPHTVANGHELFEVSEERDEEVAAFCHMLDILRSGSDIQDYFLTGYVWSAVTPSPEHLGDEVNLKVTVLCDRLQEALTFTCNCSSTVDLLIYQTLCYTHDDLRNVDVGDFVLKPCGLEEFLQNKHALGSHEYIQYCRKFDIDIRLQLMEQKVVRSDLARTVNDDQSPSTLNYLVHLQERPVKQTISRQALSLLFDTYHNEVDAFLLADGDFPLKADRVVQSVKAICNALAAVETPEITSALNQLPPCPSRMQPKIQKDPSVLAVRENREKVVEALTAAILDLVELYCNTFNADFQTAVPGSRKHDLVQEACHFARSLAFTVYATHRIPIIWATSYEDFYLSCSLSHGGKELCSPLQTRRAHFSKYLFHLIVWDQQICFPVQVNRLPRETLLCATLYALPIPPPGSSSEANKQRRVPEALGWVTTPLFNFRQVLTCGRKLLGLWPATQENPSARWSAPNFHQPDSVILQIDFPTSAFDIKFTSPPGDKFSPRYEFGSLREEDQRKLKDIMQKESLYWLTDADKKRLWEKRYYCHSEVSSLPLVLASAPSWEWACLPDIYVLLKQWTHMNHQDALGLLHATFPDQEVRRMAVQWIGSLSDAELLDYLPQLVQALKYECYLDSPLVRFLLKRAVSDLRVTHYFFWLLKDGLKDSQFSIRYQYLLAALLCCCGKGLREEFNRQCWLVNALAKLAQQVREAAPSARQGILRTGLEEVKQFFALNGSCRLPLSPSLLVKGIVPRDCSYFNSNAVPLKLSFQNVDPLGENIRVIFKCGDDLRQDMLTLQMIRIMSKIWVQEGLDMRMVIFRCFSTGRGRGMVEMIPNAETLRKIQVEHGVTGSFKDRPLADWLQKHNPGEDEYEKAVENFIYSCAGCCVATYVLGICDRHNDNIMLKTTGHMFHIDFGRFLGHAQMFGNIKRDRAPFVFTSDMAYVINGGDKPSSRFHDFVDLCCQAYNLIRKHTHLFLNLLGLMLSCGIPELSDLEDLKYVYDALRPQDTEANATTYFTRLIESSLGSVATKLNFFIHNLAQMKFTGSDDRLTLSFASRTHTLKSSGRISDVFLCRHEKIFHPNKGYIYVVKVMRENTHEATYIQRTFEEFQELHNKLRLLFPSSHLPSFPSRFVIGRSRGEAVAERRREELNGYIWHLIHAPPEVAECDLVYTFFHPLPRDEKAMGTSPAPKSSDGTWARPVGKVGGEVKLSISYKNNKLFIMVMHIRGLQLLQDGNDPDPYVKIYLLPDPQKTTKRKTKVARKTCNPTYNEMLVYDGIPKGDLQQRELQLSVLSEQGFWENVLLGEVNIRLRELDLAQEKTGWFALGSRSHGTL

[14] = target: Serine/threonine-protein kinase D2 (Homo sapiens) (UniProt Q9BZL6); assay: Binding affinity to wild-type human partial length PRKD2 (A519 to E838 residues) expressed in Escherichia coli BL21 at 1 uM by Kinomescan method relative to control
[15] = target: Receptor-interacting serine/threonine-protein kinase 1 (Homo sapiens) (UniProt Q13546); assay: Binding affinity to wild-type human partial length RIPK1 (M1 to K305 residues) expressed in Escherichia coli BL21 at 1 uM by Kinomescan method relative to control
[16] = target: Ribosomal protein S6 kinase alpha-5 (Homo sapiens) (UniProt O75582); assay: Binding affinity to wild-type human partial length N-terminal RPS6KA5 kinase domain 1 expressed in Escherichia coli BL21 at 1 uM by Kinomescan method relative to control
[17] = target: Tyrosine-protein kinase SYK (Homo sapiens) (UniProt P43405); assay: Binding affinity to wild-type human partial length SYK (D354 to N635 residues) expressed in Escherichia coli BL21 at 1 uM by Kinomescan method relative to control
[18] = target: Serine/threonine-protein kinase TAO1 (Homo sapiens) (UniProt Q7L7X3); assay: Binding affinity to wild-type human partial length TAOK1 (M1 to A320 residues) expressed in HEK293 cells at 1 uM by Kinomescan method relative to control; type: cell-based
[19] = target: Serine/threonine-protein kinase TBK1 (Homo sapiens) (UniProt Q9UHD2); assay: Binding affinity to wild-type human full length TBK1 (M1 to L729 residues) expressed in HEK293 cells at 1 uM by Kinomescan method relative to control; type: cell-based
Serine/threonine-protein kinase TBK1 (Homo sapiens), sequence (Q9UHD2 whole entry, the tested form may be a part): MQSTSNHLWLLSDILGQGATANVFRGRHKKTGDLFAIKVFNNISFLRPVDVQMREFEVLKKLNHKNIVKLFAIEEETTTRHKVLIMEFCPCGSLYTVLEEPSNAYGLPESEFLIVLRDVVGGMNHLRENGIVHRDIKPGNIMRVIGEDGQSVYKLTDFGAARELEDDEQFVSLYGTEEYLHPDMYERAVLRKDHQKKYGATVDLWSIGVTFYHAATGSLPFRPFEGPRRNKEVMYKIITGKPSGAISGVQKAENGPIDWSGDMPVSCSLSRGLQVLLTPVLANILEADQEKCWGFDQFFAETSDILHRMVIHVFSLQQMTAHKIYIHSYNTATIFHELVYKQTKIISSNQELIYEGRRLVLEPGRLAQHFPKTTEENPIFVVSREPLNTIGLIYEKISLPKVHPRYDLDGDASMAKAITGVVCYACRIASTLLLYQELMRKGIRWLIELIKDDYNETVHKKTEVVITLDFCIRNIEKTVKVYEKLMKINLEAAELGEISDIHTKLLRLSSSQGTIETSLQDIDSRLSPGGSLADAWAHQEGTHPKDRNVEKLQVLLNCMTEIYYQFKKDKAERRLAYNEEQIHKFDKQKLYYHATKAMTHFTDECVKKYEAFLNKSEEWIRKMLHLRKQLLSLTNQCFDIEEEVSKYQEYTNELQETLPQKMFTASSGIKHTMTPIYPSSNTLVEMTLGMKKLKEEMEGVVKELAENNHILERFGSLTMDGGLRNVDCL

[20] = target: Phosphatidylinositol 3-kinase catalytic subunit type 3 (Homo sapiens) (UniProt Q8NEB9); assay: Binding affinity to wild-type human partial length VPS34 (S282 to H879 residues) expressed in HEK293 cells at 1 uM by Kinomescan method relative to control; type: cell-based
[21] = target: Serine/threonine-protein kinase 32C (Homo sapiens) (UniProt Q86UX6); assay: Binding affinity to wild-type human partial length YANK3 (M68 to G486 residues) expressed in Escherichia coli BL21 at 1 uM by Kinomescan method relative to control
Serine/threonine-protein kinase 32C (Homo sapiens), sequence (Q86UX6 whole entry, the tested form may be a part): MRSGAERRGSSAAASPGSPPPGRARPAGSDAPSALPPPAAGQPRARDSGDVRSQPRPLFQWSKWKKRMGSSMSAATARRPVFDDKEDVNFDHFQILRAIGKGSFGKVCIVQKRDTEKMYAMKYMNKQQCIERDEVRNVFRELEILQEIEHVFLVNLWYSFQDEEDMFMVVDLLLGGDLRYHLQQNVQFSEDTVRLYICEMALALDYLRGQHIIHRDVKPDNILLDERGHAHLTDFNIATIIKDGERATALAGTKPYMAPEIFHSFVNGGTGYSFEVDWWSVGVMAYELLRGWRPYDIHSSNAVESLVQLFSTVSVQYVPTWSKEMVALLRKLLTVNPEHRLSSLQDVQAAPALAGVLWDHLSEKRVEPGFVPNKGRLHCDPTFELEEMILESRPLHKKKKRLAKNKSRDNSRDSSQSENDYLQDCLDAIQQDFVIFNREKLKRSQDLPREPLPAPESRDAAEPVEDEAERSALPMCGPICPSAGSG

SMILES	IC50 (Aurora kinase A) [nM]	Activity [1] [%]	Activity [2] [%]	Activity [3] [%]	Activity [4] [%]	Activity [5] [%]	Activity [6] [%]	Activity [7] [%]	Activity [8] [%]	Activity [9] [%]	Activity [10] [%]	Activity [11] [%]	Activity [12] [%]	Activity [13] [%]	Activity [14] [%]	Activity [15] [%]	Activity [16] [%]	Activity [17] [%]	Activity [18] [%]	Activity [19] [%]	further results
CCC(=O)Nc1ccc(C(=O)Nc2ccc(Nc3ncc4c(n3)N(C)c3ccc(C)cc3C(=O)N4C)cc2)cc1	52	65	89	87	100	71	86	100	85	100	100	99	86	79	98	86	100	87	89	74	Activity [20]: 100%; Activity [21]: 100%
C=CC(=O)Nc1ccc(C(=O)Nc2ccc(Nc3ncc4c(n3)N(C)c3ccc(C)cc3C(=O)N4C)cc2)cc1	44	86	73	93	88	85	90	100	52	80	87	86	99	98	98	100	100	74	92	94	Activity [20]: 99%; Activity [21]: 100%
